Measured values as given in article PMC2174413 (Environmental Health Perspectives, 2007).

Key:
[1] = tested on: 3′-phosphoadenosine 5′-phosphosulfate synthase 1 (PAPSS1) mRNA; assay: Real-time RT-PCR of PAPSS1 steady-state mRNA in treated TE 671 cells; type: cell-based, human; conditions: 24 hr, 0.005–0.5 μM, ΔΔCt method, HPRT1 internal standard
Outline: (§1)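 TE 671 cells were pre-grown 72 hr in phenol red–free DMEM, plated at 4 ×10⁴ cells/well in 10% dialyzed FCS medium, equilibrated 24 hr, and dosed 24 hr (DMSO carrier, quadruplicate per dose). Total RNA (1 μg) was reverse-transcribed with poly T primers for 60 min at 42°C. SYBR Green qPCR used 60°C annealing, 44 cycles and a melt curve, with samples in quadruplicate; mean ± SE.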

[2] = tested on: sulfite oxidase (SUOX) mRNA; assay: Real-time RT-PCR of SUOX steady-state mRNA in treated TE 671 cells; type: cell-based, human; conditions: 24 hr, 0.005–0.5 μM, ΔΔCt method, HPRT1 internal standard
Outline: as §1

[3] = tested on: cysteine dioxygenase type I (CDO1) mRNA; assay: Real-time RT-PCR of CDO1 steady-state mRNA in treated TE 671 cells; type: cell-based, human; conditions: 24 hr, 0.005–0.5 μM, ΔΔCt method, HPRT1 internal standard
Outline: as §1

[4] = target: T1, human DHEA sulfotransferase (SULT 2A1) (Homo sapiens, UniProt Q06520); assay: Inhibition of sulfation of tritiated DHEA by SULT 2A1 in human liver cytosol; type: biochemical
T1 sequence (Q06520 1-285): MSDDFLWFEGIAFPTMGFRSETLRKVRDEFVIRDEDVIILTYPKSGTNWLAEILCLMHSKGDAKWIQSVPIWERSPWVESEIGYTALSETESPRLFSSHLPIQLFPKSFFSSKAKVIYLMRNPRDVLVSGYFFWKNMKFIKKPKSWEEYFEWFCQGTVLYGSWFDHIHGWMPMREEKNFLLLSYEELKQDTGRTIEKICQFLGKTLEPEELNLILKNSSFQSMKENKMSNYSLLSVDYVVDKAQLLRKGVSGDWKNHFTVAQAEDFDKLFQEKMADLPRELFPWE

[5] = tested on: SULT 2A1; conditions: read-out: Km of SULT 2A1 for DHEA; ref Chang et al. 2001; cited from earlier work

| Molecule | PAPSS1 mRNA expression level relative to undosed control [1] | SUOX mRNA expression level relative to undosed control [2] | CDO1 mRNA expression level relative to undosed control [3] | Ki [4] [µM] | Km [5] [µM] |
| --- | --- | --- | --- | --- | --- |
| Oc1ccc(Cl)cc1Cl [2,4-dichlorophenol] | did not show significant decreases | did not show significant decreases | did not show significant decreases | – | – |
| Cc1cc(O)ccc1Cl [4-chloro-3-methylphenol] | did not show significant decreases | did not show significant decreases | did not show significant decreases | – | – |
| CCCCCCCCCc1ccc(O)cc1 [4-n-Nonylphenol, 4-n-nonylphenol] | very significant dose-dependent decrease | – | – | 10.5 ± 0.6 | – |
| CC(C)(C)CC(C)(C)c1ccc(O)cc1 [4-tert-Octylphenol, 4-tert-octylphenol] | – | – | – | 2.8 ± 0.1 | – |
| CC(C)(c1ccc(O)cc1)c1ccc(O)cc1 [Bisphenol A, bisphenol A] | – | – | – | 16.3 ± 0.8 | – |
| C[C@]12CC[C@H](O)CC1=CC[C@@H]1[C@@H]2CC[C@]2(C)C(=O)CC[C@@H]12 [DHEA, dehydroepiandrosterone] | – | – | – | – | ~2 |
| CCCCOC(=O)c1ccccc1C(=O)OCCCC [Dibutyl phthalate, dibutyl phthalate] | – | – | – | 21.5 ± 1.4 | – |
| CC(C)CCCCCCCOC(=O)c1ccccc1C(=O)OCCCCCCCC(C)C [Diisodecyl phthalate, diisodecyl phthalate] | clear decreasing trend | – | – | – | – |
| CCCCC(CC)COC(=O)c1ccccc1C(=O)OCC(CC)CCCC (stereo not drawn) [bis(2-ethylhexyl)phthalate] | significant dose-dependent decreases | significant dose-dependent decreases | – | – | – |
| bisphenol A dimethacrylate | decreased in a dose-dependent manner | decreased in a dose-dependent manner | did not affect | – | – |
